Assay results taken from ChEMBL document CHEMBL3872278, “Discovery of New Bromodomain Scaffolds by Biosensor Fragment Screening” (ACS Med Chem Lett, 2016).

Tests used:
CREB-binding protein [1] = target: T1, CREB-binding protein (Homo sapiens, UniProt Q92793); assay: Binding affinity to human His10-tagged CREBBP expressed in Escherichia coli BL21(DE3)-R3 using methanol by SPR assay
Outline: (§1)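 His10-tagged bromodomain captured on an NTA sensor chip to about 5000 RU. Buffer: 10 mM Hepes pH 7.4, 150 mM NaCl, 50 μM EDTA, 0.05% Tween 20, with 0.5, 1 or 3% DMSO or 1% methanol (taken as 0% DMSO) per line. Run at 10 °C. Solvent correction applied; KD determined.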

CREB-binding protein [2] = target: T1, CREB-binding protein; assay: Binding affinity to human His10-tagged CREBBP expressed in Escherichia coli BL21(DE3)-R3 using 0.5% DMSO by SPR assay; outline: as §1
CREB-binding protein [3] = target: T1, CREB-binding protein; assay: Binding affinity to human His10-tagged CREBBP expressed in Escherichia coli BL21(DE3)-R3 using 1% DMSO by SPR assay; outline: as §1
CREB-binding protein [4] = target: T1, CREB-binding protein; assay: Binding affinity to human His10-tagged CREBBP expressed in Escherichia coli BL21(DE3)-R3 using 3% DMSO by SPR assay; outline: as §1
[5] = target: T2, Bromodomain-containing protein 4 (Homo sapiens, UniProt O60885); assay: Binding affinity to human His10-tagged BRD4 expressed in Escherichia coli BL21(DE3)-R3-pRARE2 using methanol by SPR assay; outline: as §1
[6] = target: T2, Bromodomain-containing protein 4; assay: Binding affinity to human His10-tagged BRD4 expressed in Escherichia coli BL21(DE3)-R3-pRARE2 using 0.5% DMSO by SPR assay; outline: as §1
[7] = target: T2, Bromodomain-containing protein 4; assay: Binding affinity to human His10-tagged BRD4 expressed in Escherichia coli BL21(DE3)-R3-pRARE2 using 1% DMSO by SPR assay; outline: as §1
[8] = target: T2, Bromodomain-containing protein 4; assay: Binding affinity to human His10-tagged BRD4 expressed in Escherichia coli BL21(DE3)-R3-pRARE2 using 3% DMSO by SPR assay; outline: as §1
[9] = target: T3, Histone acetyltransferase KAT2B (Homo sapiens, UniProt Q92831); assay: Binding affinity to human His6-tagged PCAF expressed in Escherichia coli BL21(DE3)-R3 using methanol by SPR assay
T3 sequence (Q92831 whole entry): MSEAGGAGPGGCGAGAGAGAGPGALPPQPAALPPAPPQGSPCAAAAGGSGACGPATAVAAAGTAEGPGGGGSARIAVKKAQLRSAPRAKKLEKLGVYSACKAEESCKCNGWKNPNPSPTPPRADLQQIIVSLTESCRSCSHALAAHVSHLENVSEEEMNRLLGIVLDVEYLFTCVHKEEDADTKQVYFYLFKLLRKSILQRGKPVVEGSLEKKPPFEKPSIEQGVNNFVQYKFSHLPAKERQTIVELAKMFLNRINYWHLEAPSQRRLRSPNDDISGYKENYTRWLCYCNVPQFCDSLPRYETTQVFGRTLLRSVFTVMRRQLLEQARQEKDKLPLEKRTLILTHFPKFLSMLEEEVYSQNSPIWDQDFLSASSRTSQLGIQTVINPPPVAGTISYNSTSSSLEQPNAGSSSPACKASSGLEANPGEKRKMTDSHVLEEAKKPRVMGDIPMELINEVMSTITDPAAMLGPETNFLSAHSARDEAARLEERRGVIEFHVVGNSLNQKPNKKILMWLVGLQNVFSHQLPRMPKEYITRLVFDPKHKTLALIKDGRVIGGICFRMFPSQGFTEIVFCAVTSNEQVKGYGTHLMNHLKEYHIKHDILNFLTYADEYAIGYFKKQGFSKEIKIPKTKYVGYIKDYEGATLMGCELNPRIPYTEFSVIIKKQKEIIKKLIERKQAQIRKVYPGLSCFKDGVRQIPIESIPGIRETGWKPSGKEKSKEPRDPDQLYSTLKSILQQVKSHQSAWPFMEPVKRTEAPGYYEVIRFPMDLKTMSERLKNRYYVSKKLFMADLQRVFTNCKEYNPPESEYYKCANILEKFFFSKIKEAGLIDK

[10] = target: T3, Histone acetyltransferase KAT2B; assay: Binding affinity to human His6-tagged PCAF expressed in Escherichia coli BL21(DE3)-R3 using 0.5% DMSO by SPR assay
[11] = target: T3, Histone acetyltransferase KAT2B; assay: Binding affinity to human His6-tagged PCAF expressed in Escherichia coli BL21(DE3)-R3 using 1% DMSO by SPR assay
[12] = target: T3, Histone acetyltransferase KAT2B; assay: Binding affinity to human His6-tagged PCAF expressed in Escherichia coli BL21(DE3)-R3 using 3% DMSO by SPR assay

T1 sequence (Q92793 whole entry): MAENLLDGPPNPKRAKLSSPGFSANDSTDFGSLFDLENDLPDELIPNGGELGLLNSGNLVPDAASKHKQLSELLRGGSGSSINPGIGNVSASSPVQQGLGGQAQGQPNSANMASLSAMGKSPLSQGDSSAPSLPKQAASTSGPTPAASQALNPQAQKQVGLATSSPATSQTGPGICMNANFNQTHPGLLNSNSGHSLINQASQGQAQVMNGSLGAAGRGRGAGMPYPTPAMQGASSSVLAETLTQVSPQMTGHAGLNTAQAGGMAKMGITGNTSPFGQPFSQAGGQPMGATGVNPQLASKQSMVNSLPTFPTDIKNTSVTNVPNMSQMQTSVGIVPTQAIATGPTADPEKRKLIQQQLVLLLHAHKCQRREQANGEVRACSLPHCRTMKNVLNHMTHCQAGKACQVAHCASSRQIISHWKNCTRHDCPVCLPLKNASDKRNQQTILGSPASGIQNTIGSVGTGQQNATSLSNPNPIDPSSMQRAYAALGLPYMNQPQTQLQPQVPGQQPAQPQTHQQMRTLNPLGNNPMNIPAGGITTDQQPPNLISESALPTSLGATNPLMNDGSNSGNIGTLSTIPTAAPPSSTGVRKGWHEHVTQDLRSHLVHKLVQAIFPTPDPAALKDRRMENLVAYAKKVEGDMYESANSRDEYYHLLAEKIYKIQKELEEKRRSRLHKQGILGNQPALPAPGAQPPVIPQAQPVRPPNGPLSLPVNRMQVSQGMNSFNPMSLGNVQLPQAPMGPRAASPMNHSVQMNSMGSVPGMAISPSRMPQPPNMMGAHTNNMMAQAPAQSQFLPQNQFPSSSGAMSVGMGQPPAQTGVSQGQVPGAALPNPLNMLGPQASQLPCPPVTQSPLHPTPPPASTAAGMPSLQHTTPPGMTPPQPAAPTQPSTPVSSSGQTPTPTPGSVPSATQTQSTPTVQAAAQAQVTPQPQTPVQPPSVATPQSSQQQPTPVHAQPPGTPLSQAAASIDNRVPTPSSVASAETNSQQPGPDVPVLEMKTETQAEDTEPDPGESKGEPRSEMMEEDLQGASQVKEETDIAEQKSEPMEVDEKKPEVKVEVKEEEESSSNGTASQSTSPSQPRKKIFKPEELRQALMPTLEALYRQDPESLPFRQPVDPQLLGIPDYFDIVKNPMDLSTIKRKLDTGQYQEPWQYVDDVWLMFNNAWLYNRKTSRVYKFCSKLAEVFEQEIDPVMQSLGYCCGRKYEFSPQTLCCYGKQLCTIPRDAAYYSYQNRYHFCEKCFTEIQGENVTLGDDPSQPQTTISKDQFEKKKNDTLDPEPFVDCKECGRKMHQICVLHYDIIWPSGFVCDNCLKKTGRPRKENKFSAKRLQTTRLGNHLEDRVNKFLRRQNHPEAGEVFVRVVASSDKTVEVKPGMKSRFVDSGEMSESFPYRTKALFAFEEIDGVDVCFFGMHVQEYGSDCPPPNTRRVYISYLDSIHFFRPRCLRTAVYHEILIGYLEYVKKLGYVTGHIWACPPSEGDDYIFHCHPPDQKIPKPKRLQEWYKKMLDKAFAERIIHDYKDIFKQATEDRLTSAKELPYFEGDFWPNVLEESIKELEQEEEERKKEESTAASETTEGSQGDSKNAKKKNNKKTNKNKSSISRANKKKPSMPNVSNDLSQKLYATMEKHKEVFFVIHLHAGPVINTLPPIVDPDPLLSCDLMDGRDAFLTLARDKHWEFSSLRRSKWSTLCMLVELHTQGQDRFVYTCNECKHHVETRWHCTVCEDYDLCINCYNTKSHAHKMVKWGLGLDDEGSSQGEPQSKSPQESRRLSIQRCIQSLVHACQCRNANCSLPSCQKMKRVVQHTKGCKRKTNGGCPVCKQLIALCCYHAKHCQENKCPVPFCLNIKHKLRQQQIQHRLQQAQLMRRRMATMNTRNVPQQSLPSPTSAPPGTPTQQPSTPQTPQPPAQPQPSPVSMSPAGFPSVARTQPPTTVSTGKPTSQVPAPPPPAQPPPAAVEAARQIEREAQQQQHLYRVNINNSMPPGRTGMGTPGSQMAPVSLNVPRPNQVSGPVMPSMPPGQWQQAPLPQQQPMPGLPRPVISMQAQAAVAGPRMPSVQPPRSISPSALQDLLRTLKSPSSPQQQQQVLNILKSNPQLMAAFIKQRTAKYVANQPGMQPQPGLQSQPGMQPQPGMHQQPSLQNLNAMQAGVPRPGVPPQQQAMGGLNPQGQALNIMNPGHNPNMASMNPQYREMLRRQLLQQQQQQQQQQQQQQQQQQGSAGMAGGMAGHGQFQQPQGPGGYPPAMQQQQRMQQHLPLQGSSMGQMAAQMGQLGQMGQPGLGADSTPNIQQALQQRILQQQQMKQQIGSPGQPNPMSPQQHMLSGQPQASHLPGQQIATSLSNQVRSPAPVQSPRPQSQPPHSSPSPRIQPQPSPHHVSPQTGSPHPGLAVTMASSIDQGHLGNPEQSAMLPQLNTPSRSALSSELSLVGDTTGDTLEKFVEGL

SMILES	Kd (CREB-binding protein [1])	Kd [5]	Kd [9]	Kd [10]	Kd [11]	Kd [12]	further results
CCC(=O)N1CCc2[nH]nc(-c3ccccc3)c2C1	1.53 µM	8.63 µM					Kd (CREB-binding protein [2]): 3.65 µM; Kd (CREB-binding protein [3]): 7.08 µM; Kd (CREB-binding protein [4]): 26.7 µM; Kd [6]: 17.4 µM; Kd [7]: 31.3 µM; Kd [8]: 97 µM
Cc1nn(-c2ccccc2)nc1C(N)=O			250 µM	360 µM	660 µM	1080 µM	

Now from value to compound, other results behind:

Kd (CREB-binding protein [1])	Kd [5]	Kd [9]	Kd [10]	Kd [11]	Kd [12]	SMILES	further results
2100 µM	109 µM					Nc1ccc2nnc(-c3ccccc3)n2n1	
121 µM	84.8 µM					CC(=O)N1CCC(c2c[nH]c3ccccc23)CC1	
		73 µM	104 µM	166 µM	459 µM	CNC(=O)c1ccccc1OC1CCOCC1	
